Most compounds without a hit are left out; they make up all but 2.9% or so of the library.
M18AAP inhibitor – PfM18AAP enzyme inhibition. recombinant PfM18AAP, H-Glu-NHMec fluorogenic cleavage. inhibition, % at 7.35 µM. actives 1.2% (n = 290,000). AID 1822;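 active = inhibition above the campaign mean inhibition over all tested compounds plus 3 SD, cut at about 28% in these data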
RBBP9 inhibitor – human RBBP9 hydrolase inhibition | O75884 | inhibition, % at 7.94 µM | recombinant RBBP9, FP-Rh probe fluorescence polarization | actives 0.2% (n = 220,000);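 active = inhibition above the campaign mean of all tested compounds plus 3 SD, cut at about 14% in these data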
Target sequence (O75884 whole entry, looked up): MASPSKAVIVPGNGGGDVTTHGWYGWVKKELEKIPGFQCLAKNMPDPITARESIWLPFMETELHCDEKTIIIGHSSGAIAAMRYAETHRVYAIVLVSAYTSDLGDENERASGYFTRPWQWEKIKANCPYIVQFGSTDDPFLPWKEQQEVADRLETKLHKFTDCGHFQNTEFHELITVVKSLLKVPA
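Test system: recombinant human RBBP9. Quantity: 2.5 µM RBBP9 dispensing solution, before mixing. Detection: FP readout at 525/598 nm. Reagent: Serine-hydrolase probe FP-Rh, 375 nM pre-mixing. Measure: % inhibition. Control set: DMSO-treated enzyme wells and wells lacking RBBP9. Buffer or medium: Tris-NaCl-Pluronic buffer, pH 8.0. Times: preincubation 30 min plus labeling 45 min at 25 °C.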
Runt-CBFb FRET – Runt domain-CBFb interaction inhibition; Q01196+Q13951; inhibition, % at 20 µM; actives 0.46% (n = 220,000); Cerulean-Runt/Venus-CBFb FRET ratio 530/480, 1 h;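 active = inhibition over about 50% at 20 µM in the single-dose screen, limit read from the data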
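Doses: 20 µM compound in 1% DMSO | Material: Cerulean-labeled Runt domain protein | Amount: Each fluorescent fusion protein 100 nM | Schedule: Two 1 h room-temperature incubations shielded from light | Measured by: FRET fluorescence | Evaluation: Loss of energy transfer signal | Controls: Unlabeled CBFb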
Runt-SMMHC FRET – inhibitors of human RUNX1 Runt domain binding to CBFb-SMMHC; actives 0.74% (n = 220,000); Cerulean-Runt/Venus-CBFb-SMMHC FRET ratio 530/480, 1 h; inhibition, % at 20 µM; AID 1434; Q01196+Q13951;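 active = mean inhibition across duplicate retests at 20 µM reaching about 50%, limit read from the data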;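 note: inhibitors lower the FRET ratio by blocking Runt binding to CBFb-SMMHC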
RanGTP-Impb inh – inhibitors of RanGTP-importin-beta interaction, primary screen, biochemical, FRET, CFP-Ran, YFP-importin-beta, homogeneous; cell-free CFP-Ran/YFP-importin-beta FRET ratio; inhibition, % (test concentration not listed); actives 1.1% (n = 300,000);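 active = more than half of the replicate wells show a fall in the fluorescence ratio signal beyond about 16%, limit read from the data, passing the limit was not always enough; inconclusive = exactly half of the replicate wells pass the set limit; inactive = fewer than half of replicates pass the limit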
Hck Nef HTS – human Hck-Nef kinase inhibition; P08631; Recombinant Hck-YEEI plus Nef, Z-Lyte FRET kinase assay; inhibition, % at 20 µM; actives 0.68% (n = 220,000); AID 463187;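 active = Hck-Nef kinase inhibition above about 50%, limit read from the data; inactive = inhibition below that limit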
Target sequence (P08631 whole entry, looked up): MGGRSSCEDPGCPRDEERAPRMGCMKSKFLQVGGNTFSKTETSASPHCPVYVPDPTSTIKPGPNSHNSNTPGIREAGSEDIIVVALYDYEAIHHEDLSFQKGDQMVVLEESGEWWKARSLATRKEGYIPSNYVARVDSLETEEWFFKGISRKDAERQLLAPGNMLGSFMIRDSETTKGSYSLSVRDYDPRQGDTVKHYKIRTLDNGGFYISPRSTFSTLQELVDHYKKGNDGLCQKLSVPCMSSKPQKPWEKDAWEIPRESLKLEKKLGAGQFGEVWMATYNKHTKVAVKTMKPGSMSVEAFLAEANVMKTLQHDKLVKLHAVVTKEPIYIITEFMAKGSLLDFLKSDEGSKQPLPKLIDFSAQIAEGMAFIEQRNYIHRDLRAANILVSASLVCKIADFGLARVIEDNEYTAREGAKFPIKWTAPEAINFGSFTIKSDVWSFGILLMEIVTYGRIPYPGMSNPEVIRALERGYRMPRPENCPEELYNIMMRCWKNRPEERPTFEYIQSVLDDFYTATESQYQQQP
Hits are given with their value; - = inactive; ? = inconclusive; . = not tested or not shown.

SMILES	M18AAP inhibitor	RBBP9 inhibitor	Runt-CBFb FRET	Runt-SMMHC FRET	RanGTP-Impb inh	Hck Nef HTS
C=CCCC(=O)N1CCCC(C(=O)c2cccc(OC)c2)C1 (stereo unspecified)	-	.	.	.	-	.
CC(C)n1nccc1N(Cc1ccc(Br)cc1)S(=O)(=O)c1ccccc1	-	.	.	.	-	.
CCN1CCN(c2nc3ccccc3nc2C(C#N)S(=O)(=O)c2ccc(C)c(C)c2)CC1 (stereo unspecified)	-	-	-	-	75.2	-
CN(c1ccc(C(=O)N/N=C/c2cccc([N+](=O)[O-])c2)cc1)S(=O)(=O)c1ccccc1	-	.	.	.	28	.
CC(C)S(=O)(=O)C1=NSC2=NC(=O)/C(=C\c3ccc(-c4ccccc4)o3)C(=N)N21	-	-	-	82.3	?	-
CC(NC(=O)CNC(=O)C1CCCCC1)c1ccc(S(N)(=O)=O)cc1 (stereo unspecified)	-	.	.	.	-	.
CNc1oc(/C=C/c2ccccc2)nc1C#N	34	-	-	84	-	-
O=c1cc(CSc2nc3ccccc3c(=O)[nH]2)c2ccc(O)cc2o1	-	-	-	52	-	-
CCOC(=O)CN1C(=O)CC(c2ccccc2)C1=O (stereo unspecified)	-	.	.	.	-	.
C/C(N)=C(/C#N)C(=O)CSc1nc(-c2ccccc2)c(-c2ccccc2)o1	-	.	.	.	-	.
CCOC(=S)SCc1cn2ccc(C)cc2n1	-	-	-	-	21	-
CCN(CC)CCN(C(=O)C1=COCCO1)c1nc2c(OC)ccc(OC)c2s1	-	.	.	.	-	.
N#CC1=C(N)Oc2cc(N)ccc2C1C1CC=CCC1 (stereo unspecified)	-	-	-	-	140.7	-
O=C(Cn1c(=O)[nH]c2sc3c(c2c1=O)CCCC3)NCC1CCCO1 (stereo unspecified)	-	.	.	.	-	.
O=C(NC1CCSc2ccccc21)c1cc(S(=O)(=O)N2CCOCC2)ccc1Cl (stereo unspecified)	.	.	.	.	-	.
COc1cccc(N(C(=O)Cn2nnc(-c3ccc(Cl)cc3)n2)C(C(=O)NCC2CCCO2)c2ccc(C)cc2)c1 (stereo unspecified)	-	-	-	-	-	-
CN(C(=O)COC(=O)CN1C(=O)C2CC=CCC2C1=O)c1ccccc1 (stereo unspecified)	.	.	.	.	-	.
CCOc1ccc(NC(=O)CN(C)C(=O)c2cccnc2Sc2ccc(C)c(C)c2)cc1OCC	-	.	.	.	-	.
COc1ccc(NC2CCCN(C(=O)CSc3ccncc3)C2)cc1 (stereo unspecified)	-	.	.	.	?	.
Oc1cc2c(cc1O)C(c1ccccc1)CNCC2 (stereo unspecified)	.	.	.	.	-	.
CC(Nc1nc(-c2ccc3c(c2)NC(=O)CO3)cs1)c1ccccc1 (stereo unspecified)	-	-	-	-	-	137.4
CCOC(=O)Cc1csc(N/N=C\c2ccccc2OC)n1	-	.	.	.	-	.
Cc1ccc(C(=O)NC(=S)NNC(=O)c2ccc([N+](=O)[O-])cc2)cc1	-	.	.	.	-	.
CCCCCCNC(=O)C(C#N)c1nc2ccccc2nc1N1CCCC1 (stereo unspecified)	-	-	-	-	24	-
CCN(CC)C(=O)Cn1cc(S(=O)(=O)CC(=O)Nc2ccc(F)cc2F)c2ccccc21	-	.	.	.	-	.
SMILES	M18AAP inhibitor	RBBP9 inhibitor	Runt-CBFb FRET	Runt-SMMHC FRET	RanGTP-Impb inh	Hck Nef HTS
CCC(=O)c1ccc(OCC(=O)OCC(=O)N2CCCc3ccccc32)cc1	.	.	.	.	-	.
CCCC12CN3CC(C)(CN(C1)C3c1ccc([N+](=O)[O-])o1)C2=O (stereo unspecified)	-	-	-	-	-	-
COc1ccc(NC(=O)CN(C)C(=O)CN2C(=O)NC3(CCCC3)C2=O)cc1	.	.	.	.	-	.
CCOC(=O)c1[nH]c2c(c1-c1ccccc1)C(=O)CC(c1ccc(OC)c(OC)c1)C2 (stereo unspecified)	-	-	101.6	-	-	-
CCN1CCN(c2cc(=O)n(-c3cc(Cl)ccc3C)c(=O)[nH]2)CC1	-	-	-	-	72.0	-
OCCCc1nc2n(n1)C(c1ccccc1Cl)C=C(c1cccs1)N2 (stereo unspecified)	-	-	-	78	34	-
N#C/C(=C/c1ccc(-c2cc(C(=O)O)cc(C(=O)O)c2)o1)c1nc2ccccc2s1	-	-	84.9	68.8	-	-
Oc1cccc(C(=S)N2CCN(Cc3ccccc3)CC2)c1	29	-	-	-	-	-
CC(C)N1C(=O)N(c2cccc(Cl)c2)C(C)(O)CC1(C)C (stereo unspecified)	-	.	.	.	-	.
CCOC(=O)c1cc(Br)c(=O)n2ccccc12	-	-	-	-	?	-
CCC(C)(C)NC(=O)CN(Cc1ccc(OC)cc1)C(=O)CCC(=O)Nc1nccs1	-	.	.	.	-	.
CCCN1CCc2c(sc(NC(=O)CCS(=O)(=O)c3ccccc3)c2C(N)=O)C1	-	.	.	.	153	.
CCCC(=O)NC(Nc1ccccc1F)C(Cl)(Cl)Cl (stereo unspecified)	-	-	67	-	-	-
COCCNC(=S)N=Nc1c(O)[nH]c2c(C)cc(C)cc12	-	-	-	-	156.3	-
COc1ccc(C2C3=C(CC(C)(C)CC3=O)Nc3c2c(=O)[nH]c(=O)n3Cc2ccccc2)cc1 (stereo unspecified)	-	-	101.7	-	83.7	-
O=C1CCCC2=C1Sc1ccc(Cl)cc1N2	30	-	-	-	-	-
CCOC(=O)c1c(NC(=O)c2ccco2)n(C2CCCCC2)c2nc3ccccc3nc12	-	-	-	-	79.1	-
C=C1c2cccc(O)c2C(O)=C2C(=O)[C@]3(O)C(O)=C(C(N)=O)C(=O)[C@@H](N(C)C)[C@@H]3[C@@H](O)[C@H]12	-	37	-	-	-	-
CCC(c1n[nH]c(=S)n1-c1ccccc1)N(C)C (stereo unspecified)	31	-	-	-	-	-
CCCCCCc1cc2cc(-c3nnc(-c4ccccc4OC)o3)c(=O)oc2cc1O	-	-	-	58	136	-
CC1CC1c1ccc(/C=C(\C#N)C(=O)Nc2ccc(Cl)cc2Cl)o1 (stereo unspecified)	-	-	-	-	39.6	-
COc1cc([C@@H]2[C@H]3CNCC=C3C(C#N)=C(N)C2(C#N)C#N)ccc1OC(C)C	-	-	-	-	63	-
Cc1ccc(S(=O)(=O)C(C#N)c2nc3ccccc3nc2N2CC(C)OC(C)C2)cc1C (stereo unspecified)	-	-	-	-	-	-
CCCCn1c(N)c(N(CCOC)C(=O)COC(=O)CCOc2ccccc2)c(=O)[nH]c1=O	.	.	.	.	-	.
CCN1CCS/C1=C\C=C\C1=[N+](CC)CCS1	-	-	128	.	-	-
SMILES	M18AAP inhibitor	RBBP9 inhibitor	Runt-CBFb FRET	Runt-SMMHC FRET	RanGTP-Impb inh	Hck Nef HTS
Cc1ccc2nc(NCc3ccccc3)c(C#N)cc2c1	-	-	-	-	38.2	-
Cc1ccc(C2NC(=O)c3c(sc4c3CCN(C)C4)N2)s1 (stereo unspecified)	-	-	-	136	114	-
COc1cc(/C=N/NC(=O)COc2ccc([N+](=O)[O-])cc2)ccc1OCC(=O)N1CCOCC1	-	.	.	.	-	.
CSc1nc(NCCOCCO)c2sc3nc(-c4ccco4)c4c(c3c2n1)CCC4	-	-	-	-	?	81
CC1=NN(C(=O)c2ccoc2C)C(O)(C(F)(F)F)C1 (stereo unspecified)	-	-	-	-	-	-
Cc1ccc(CNC(=O)Nc2ccccc2)n1C	-	.	.	.	-	.

Source: PubChem (several laboratories)
